Screens as filed in PubChem BioAssay.
Compounds with a hit are over-represented: about 3.8% of the library has one in this group of screens.
FN deposition inh = fibronectin deposition inhibition; inhibition, % at 12.6 µM; AID 743247; 350,000 compounds, 0.086% hits; AH1F fibroblasts, Alexa488-fibronectin deposition fluorescence, overnight;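 active means mean inhibition across replicates of 30% or more, regardless of how many single replicates reach that level; inconclusive means mean under 30% yet at least half of replicates reach 30%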;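 further: positive control wells lacked labelled fibronectin entirely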
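Assay system: AH1F fibroblast monolayer, labelled fibronectin deposition. Amount: 10000 cells per well. Also added: labelled fibronectin 24 nM. Compound: single-point pinned compound. Incubation: cell attachment 1 h, compound and FN exposure overnight. Detection: fluorescence after three HBSS washes, excitation 485 nm, emission 525 nm. Read-out: inhibition of fibronectin deposition signal.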
DENV2 CPE = DENV2-induced cell death inhibition; AID 651640; 350,000 compounds, 1.7% hits; CPE inhibition, % at 9.99 µM; DENV2-infected cells, cytopathic effect rescue, plate reader; in the data active means CPE inhibition above about 20%, passing the limit was not always enough; inconclusive means no clear call, values can overlap the other calls; tested in BHK-21 cells;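 further: 0% = median of neutral control wells and 100% = median of positive control wells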
ARNT-TACC3 inh = disruptors of human ARNT/TACC3 interaction. inhibition, % at 9.99 µM. AlphaScreen His-ARNT PAS-B/GST-TACC3 binding, luminescence; TACC3 fragment carries E629A point mutation. 390,000 compounds, 0.66% hits. Q9Y6A5. AID 623870;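 active means mean inhibition of replicates at least 50% and at least half of replicates each reaching 50%; inconclusive means half or more replicates reach 50% but mean below 50%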;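 further: 0% = complete ARNT plus TACC3 wells and 100% = ARNT alone without TACC3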
SIRT5 inh = sirtuin-5 (human) deacylase inhibition; Purified SirT5, succinyl-peptide AMC, trypsin-coupled fluorescence; inhibition, % at 15 µM; 330,000 compounds, 1.1% hits; AID 652115; in the data active means inhibition above about 15%; inconclusive means no clear call, values can overlap the other calls
Target sequence (Q9NXA8 whole entry, looked up): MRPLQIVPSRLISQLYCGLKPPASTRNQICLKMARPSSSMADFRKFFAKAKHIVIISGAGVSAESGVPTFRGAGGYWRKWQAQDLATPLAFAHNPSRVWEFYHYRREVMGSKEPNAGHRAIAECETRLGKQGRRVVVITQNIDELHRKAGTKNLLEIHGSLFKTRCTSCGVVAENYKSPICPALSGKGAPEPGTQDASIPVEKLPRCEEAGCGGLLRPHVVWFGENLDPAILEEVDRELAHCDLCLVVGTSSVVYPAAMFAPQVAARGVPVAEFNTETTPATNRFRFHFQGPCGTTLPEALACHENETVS
XiGFP reactiv = reactivates the inactive X chromosome in mouse fibroblasts; XiGFP mouse fibroblasts, % GFP-positive cells imaging, 3 d; cells co-treated with 5-aza-dC sensitizer; scaled so ellipticine positive control = 100%; activation, % at 7.58 µM; 360,000 compounds, 0.055% hits; AID 743238;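 active means mean normalized replicate activation at least 10% and every replicate at or above 10%; inconclusive means only one of the two criteria met; inactive means mean below 10% and not all replicates reach 10%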;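 further: 0% = median of on-plate neutral control wells and 100% = ellipticine 6 µM median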
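material = 68-5-11 XiGFP fibroblast line | medium = DMEM plus 5-aza-dC sensitizer | schedule = 3 days compound exposure | benchmarks = positive control ellipticine, 6 µM final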
FGF22 binding = binders of recombinant human FGF22 by thermal shift; Q9HCT0; SYPRO orange fluorescence; percent of sucrose octasulfate shift, DMSO zero; activity (Tm shift, normalised), % at 9.99 µM; 340,000 compounds, 1.5% hits; AID 651658;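 active means mean Tm shift, scaled 0 neutral to 100 positive control, at about 1.3% or above, every replicate too, limit read from the data; inconclusive means no clear call, values can overlap the other calls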
Target sequence (Q9HCT0 whole entry, looked up): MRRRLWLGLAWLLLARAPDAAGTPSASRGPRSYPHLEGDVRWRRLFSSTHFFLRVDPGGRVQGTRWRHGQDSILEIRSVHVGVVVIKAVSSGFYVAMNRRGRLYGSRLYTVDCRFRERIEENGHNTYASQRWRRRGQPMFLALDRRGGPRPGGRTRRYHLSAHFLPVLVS
Numbers without * were called inactive; ? = inconclusive; . = not tested or not shown; ! = a repeat was not active.

SMILES	FN deposition inh	DENV2 CPE	ARNT-TACC3 inh	SIRT5 inh	XiGFP reactiv	FGF22 binding
Cc1nn(-c2ccccc2)c(Cl)c1/C=N/NC(=O)CNC(=O)c1ccccc1Cl	13	19	-6	-1	0	44*
COc1ccc(S(=O)(=O)N2CCCCCC2)cc1C(=O)N(C)CCOc1ccc(Cl)cc1	-13	1	-5	-1	0	0
Cc1ccc(C)c(S(=O)(=O)N=Nc2c(O)[nH]c3ccccc23)c1	0	-3	-2	-1	0	43*
CC(C)=CCOc1c2ccoc2cc2oc(=O)ccc12	.	125*	.	0	.	0
CCOC(=O)c1ccc(NC(=O)c2ccco2)cc1	-3	2	-8	17*	0	0
C[C@H]1CN([C@@H](C)CO)C(=O)c2cc(-c3ccccc3)cnc2O[C@H]1CN(C)Cc1ccc(C(=O)O)cc1	7	4	2	-3	0	0
CCO[C@H]1OC(C(=O)O)=C[C@@H](c2ccc3c(c2)OCO3)[C@@H]1CCCO	-18	24*	-6	-2	0	44*!
O=S(=O)(c1ccccc1)N1C[C@@H]2N[C@H](C1)C2c1ccc(-c2ccccc2)cc1 (some centres not stated)	7	-2	.	1	0	.
N#CC1=C(N)C(C#N)(C#N)C(c2ccncc2)C2CN(C(=O)OCc3ccccc3)CC=C12 (configuration not stated)	.	.	8	.	.	.
COc1ccccc1C#Cc1ccc2c(c1)O[C@@H](CN(C)Cc1cncnc1)[C@@H](C)CN([C@@H](C)CO)S2(=O)=O	.	?	7	-10	0	0
COc1cccc(C(=O)Nc2ccc3c(c2)OC[C@H](C)N(C(=O)C2CCCC2)C[C@H](C)[C@H](OC)CN(C)C3=O)c1	1	-7	-9	3	0	0
CCC(=O)N1CC2(C1)[C@H](c1ccccc1)[C@H](CO)N2Cc1ccccc1F	.	-6	.	13	0	0
COc1ccc2c3c([nH]c2c1)[C@@H](CO)N(C(=O)NC(C)C)CC31CN(C(=O)NC2CCCC2)C1	.	.	.	.	0	.
Cc1ccc(S(=O)(=O)N[C@@H]2CC[C@@H](CCNC(=O)C3CCCC3)O[C@H]2CO)cc1	0	-2	-2	5	0	0
C=CCC[C@H](Cc1ccc(F)cc1)C(=O)OC[C@@H](Cc1c[nH]c2ccccc12)NC(=O)[C@@H](CC=C)CC(=O)N(CCO)Cc1ccccc1	-7	21*	.	.	0	0
COc1ccc2c3c(n(C)c2c1)[C@@H](CO)N(CC1CC1)CC31CCN(Cc2nccs2)CC1	.	.	.	.	0	.
COCC(=O)N1[C@H](CO)[C@@H](c2ccc(-c3cccc(OC)c3)cc2)C12CN(C(C)=O)C2	.	28*	.	-5	0	0
NNC(=O)c1nc[nH]c1C(=O)Nc1ccccn1	11	0	48*	-2	0	43*
COc1ccccc1NC(=O)N1[C@@H]2CNC[C@H]1C2c1ccc(-c2ccccc2OC)cc1 (some centres not stated)	1	0	.	0	0	.
Cc1ccccc1C(=O)N1CCN(c2ccc(NC(=O)c3ccccc3[N+](=O)[O-])cc2)CC1	-4	10	0	19*	0	0
C[C@@H]1CCCCO[C@@H](CN(C)Cc2ccccc2)[C@H](C)CN([C@@H](C)CO)C(=O)c2cc(NC(=O)CCC(F)(F)F)ccc2O1	-4	-11	13	3	0	-1
CC(C)CNC(=O)c1ccccc1NC(=O)c1ccc(CSc2ccccc2)cc1	3	13	0	-4	0	0
C[C@@H](CO)NC(=O)c1ccc2c3n(nc2c1)-c1ccccc1CO3	2	40*	-10	.	0	0
CCC(C(=O)Nc1c(C)cccc1C)n1c(-c2ccc(=O)[nH]c2)nc2ccccc21 (configuration not stated)	3	33*	.	.	0	0
O=C(COC(=O)c1ccc([N+](=O)[O-])s1)Nc1cccc(S(=O)(=O)NC2=NCCCCC2)c1	-8	0	29	26*	0	0
SMILES	FN deposition inh	DENV2 CPE	ARNT-TACC3 inh	SIRT5 inh	XiGFP reactiv	FGF22 binding
COc1ccc(CN(C)C[C@@H]2OCCCC[C@H](C)Oc3ccc(NS(=O)(=O)c4cccs4)cc3C(=O)N([C@@H](C)CO)C[C@@H]2C)cc1	.	19	9	-1	0	0
CCOc1ccc(-c2c(C(=O)N/N=C/c3c[nH]c4ccccc34)nnn2-c2nonc2N)cc1	-9	-2	-9	5	0	43*
COCC(=O)NC[C@H]1[C@H](c2ccc(-c3ccccc3)cc2)[C@H](CO)N1C(C)=O	.	9	-7	4	0	0
CCN1CCCCC(=N/O)/C(=N/O)CCCC1	6	-3	-29	18*	2	0
C[C@@H]1CN([C@@H](C)CO)C(=O)c2c(c3ccccc3n2C)-c2ccccc2CO[C@@H]1CN(C)Cc1ccc(-c2ccccc2)cc1	1	8	.	17*	0	.
C/C=C/c1cnc2c(c1)C(=O)N([C@@H](C)CO)C[C@H](C)[C@@H](CN(C)C(=O)NC1CCCC1)O2	.	-1	-11	17*	0	1
COc1cccc(NC(=O)CSc2ncc(S(=O)(=O)c3ccccc3)c(=O)[nH]2)c1	-5	-7	-16	2	1	1.8*
C[C@@H]1CCCCO[C@@H](CN(C)S(C)(=O)=O)[C@H](C)CN([C@@H](C)CO)C(=O)c2cc(NC(=O)Cc3ccccc3)ccc2O1	.	52*	1	11	-1	0
N#C[C@H]1[C@@H](c2ccc(-c3cccnc3)cc2)[C@@H](CO)N1C(=O)C1CCOCC1	6	-1	11	-1	0	0
COc1cccc(NC(=O)CN(C)C(=O)CCCc2nc3ccccc3s2)c1	1	25*	4	0	0	0
C[C@H]1CN=C(Nc2ccccc2)N1CCC1CCCCC1	5	-5	-4	22*	0	0
COc1cc(S(=O)(=O)NCc2ccncc2)c(OC)cc1Br	-2	28*	-2	-1	0	0
